ChEMBL document CHEMBL1121802, “Imine analogues of tricyclic antidepressants” (1981)

Tests used:
Type in all cases: functional
Mus musculus [1] = assay: Antidepressant activity by determining the decreased exploratory activity in mice upon oral administration
How it was run: (§1)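 Mice given test drug orally; 30 min later challenged with tetrabenazine (methanesulfonate) 32 mg/kg ip in 0.05 M KCl pH 2.0. Scored 1 h after test drug for exploratory activity and ptosis; ptosis antagonism = lid closure <50% in both eyes exactly 2 s after placing mouse facing observer. ED50 calculated by Thompson method.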

Mus musculus [2] = assay: The effect on electroshock protection in mice following oral administration
How it was run: (§2)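 Observed at 0.5, 2, 5 and 24 h for ataxia (abnormal gait/imprecise movement), pupil diameter (dissecting microscope, 20×, micrometer), excitement (spontaneous running/jumping) and electroshock protection (corneal electrodes at 2 and 5 h). ED50 by Thompson method.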

Mus musculus [3] = assay: The effect on excitement was measured in mice following oral administration; how it was run: as §2
Mus musculus [4] = assay: The effect on ataxia in mice following oral administration; how it was run: as §2
Mus musculus [5] = assay: Effect on pupil dilation was measured in mice upon oral administration; how it was run: as §2
Mus musculus [6] = assay: The effect on 24-hour mortality in mice following oral administration
Mus musculus [7] = assay: Compound was tested for antidepressant activity by determining the reversal of tetrabenazine-induced ptosis upon oral administration; 0.9-3.3; how it was run: as §1
Mus musculus [8] = assay: Compound was tested for antidepressant activity by determining the reversal of tetrabenazine-induced ptosis upon oral administration; 2.7-5.1; how it was run: as §1
Mus musculus [9] = assay: Compound was tested for antidepressant activity by determining the decreased exploratory activity in mice upon oral administration; 7.9-16; how it was run: as §1
Mus musculus [10] = assay: Antidepressant activity by determining the reversal of tetrabenazine-induced ptosis upon oral administration; how it was run: as §1
Mus musculus [11] = assay: Compound was tested for antidepressant activity by determining the decreased exploratory activity in mice upon oral administration; 20-36; how it was run: as §1
Mus musculus [12] = assay: Compound was tested for antidepressant activity by determining the reversal of tetrabenazine-induced ptosis upon oral administration; 3.0-73; how it was run: as §1
Mus musculus [13] = assay: Compound was tested for antidepressant activity by determining the decreased exploratory activity in mice upon oral administration; how it was run: as §1
Mus musculus [14] = assay: Compound was tested for antidepressant activity by determining the reversal of tetrabenazine-induced ptosis upon oral administration; 5.8-15.6; how it was run: as §1
Mus musculus [15] = assay: Compound was tested for antidepressant activity by determining the reversal of tetrabenazine-induced ptosis upon oral administration; 26-122; how it was run: as §1
Mus musculus [16] = assay: Compound was tested for antidepressant activity by determining the decreased exploratory activity in mice upon oral administration; 39-238; how it was run: as §1
Mus musculus [17] = assay: Compound was tested for antidepressant activity by determining the reversal of tetrabenazine-induced ptosis upon oral administration; 37-170; how it was run: as §1
Mus musculus [18] = assay: Compound was tested for antidepressant activity by determining the reversal of tetrabenazine-induced ptosis upon oral administration; 10-57; how it was run: as §1
Mus musculus [19] = assay: Compound was tested for antidepressant activity by determining the decreased exploratory activity in mice upon oral administration; 22-53; how it was run: as §1
Mus musculus [20] = assay: Compound was tested for antidepressant activity by determining the decreased exploratory activity in mice upon oral administration; 16-31; how it was run: as §1
Mus musculus [21] = assay: Compound was tested for antidepressant activity by determining the reversal of tetrabenazine-induced ptosis upon oral administration; 6-21; how it was run: as §1
Mus musculus [22] = assay: Compound was tested for antidepressant activity by determining the decreased exploratory activity in mice upon oral administration; 9.2-17; how it was run: as §1
Mus musculus [23] = assay: Compound was tested for antidepressant activity by determining the reversal of tetrabenazine-induced ptosis upon oral administration; 2.2-6.2; how it was run: as §1

| SMILES | ED50 (Mus musculus [1]) [mg/kg] | ED50 (Mus musculus [2]) [mg/kg] | ED50 (Mus musculus [3]) [mg/kg] | ED50 (Mus musculus [4]) [mg/kg] | ED50 (Mus musculus [5]) [mg/kg] | ED50 (Mus musculus [6]) [mg/kg] | ED50 (Mus musculus [10]) [mg/kg] | other results |
| --- | --- | --- | --- | --- | --- | --- | --- | --- |
| CN(C)CCCN=C1c2ccccc2C2CC2c2ccccc21 (stereo unspecified) | > 81 | > 324 | > 324 | 12 | 12 | 200 | – | ED50 (Mus musculus [7]): 1.7 mg/kg |
| CN(C)CC/N=C1\c2ccccc2C2CC2c2ccc(Cl)cc21 (stereo unspecified) | – | 200 | 60 | 20 | 12 | 200 | – | ED50 (Mus musculus [8]): 3.7 mg/kg; ED50 (Mus musculus [9]): 11.2 mg/kg |
| CC(=O)N1Cc2ccccc2/C(=N\CCN(C)C)c2ccccc21 | > 125 | > 324 | > 324 | 100 | 200 | > 324 | > 125 | – |
| CN(C)CCCN=C(c1ccccc1)c1ccccc1 | > 125 | > 324 | > 324 | 60 | > 324 | 200 | > 125 | – |
| CN(C)CC/N=C1\c2ccccc2CSc2ccccc21 | – | > 324 | > 324 | 20 | 20 | 60 | – | ED50 (Mus musculus [11]): 27 mg/kg; ED50 (Mus musculus [12]): 47 mg/kg |
| CCN(CC)CCN=C1c2ccccc2CCc2ccccc21 | 36 | 200 | > 324 | 20 | 36 | 60 | > 125 | – |
| CN(C)CCCN=c1c2ccccc2ccc2ccccc12 | – | > 324 | 36 | 20 | 7 | – | – | ED50 (Mus musculus [13]): > 125 mg/kg; ED50 (Mus musculus [14]): 9.5 mg/kg |
| NCCCNC1c2ccccc2CCc2ccccc21 | – | > 324 | > 324 | 60 | 60 | 200 | > 125 | ED50 (Mus musculus [13]): > 125 mg/kg |
| CN(C)CCC/N=C1\c2ccccc2CN(C)c2ccccc21 | – | > 324 | > 324 | 200 | 100 | 20 | – | ED50 (Mus musculus [15]): 56 mg/kg; ED50 (Mus musculus [16]): 96 mg/kg |
| CN(C)CCN=C1c2ccccc2C(C)(C)c2ccccc21 | > 125 | > 324 | > 324 | 36 | > 324 | 200 | > 125 | – |
| c1ccc2c(c1)C(=NCCN1CCOCC1)c1ccccc1C1CC21 (stereo unspecified) | > 125 | > 324 | > 324 | 200 | > 324 | > 324 | – | ED50 (Mus musculus [17]): 79 mg/kg |
| c1ccc2c(c1)C(=NCCN1CCCC1)c1ccccc1C1CC21 (stereo unspecified) | > 125 | 200 | > 324 | 60 | 7 | 300 | > 125 | – |
| CN(C)CCCN=C1c2ccccc2CCc2ccccc21 | – | > 324 | > 324 | 60 | 20 | 36 | – | ED50 (Mus musculus [18]): 24 mg/kg; ED50 (Mus musculus [19]): 34 mg/kg |
| CN(C)CC/N=C1\c2ccccc2CN(C)c2ccccc21 | – | 200 | > 324 | 60 | 60 | 60 | – | ED50 (Mus musculus [20]): 22 mg/kg; ED50 (Mus musculus [21]): 11 mg/kg |
| CN(C)CCN=C1c2ccccc2C2C(c3ccccc31)C2(F)F (stereo unspecified) | – | 200 | > 324 | 60 | 200 | > 324 | – | ED50 (Mus musculus [22]): 12.5 mg/kg; ED50 (Mus musculus [23]): 3.7 mg/kg |
| CN(C)CCN=C1c2ccccc2C2C(c3ccccc31)C2(Cl)Cl (stereo unspecified) | > 125 | > 324 | > 324 | 200 | > 324 | > 324 | > 125 | – |
